Experimental findings from ChEMBL document CHEMBL4513216, “Probing the Open Global Health Chemical Diversity Library for Multistage-Active Starting Points for Next-Generation Antimalarials” (ACS Infect Dis, 2020) are described below.

This data set in a line: Toxicity liver stage against HepG2, at 10uM. It is filed as cell-based. Further details: test concentration 10 uM, cell line HepG2-A16-CD81EGFP. The conditions noted are these: human, HepG2-A16-CD81EGFP cells; read-out: INHIBITION
In short, it runs like this: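 Uninfected HepG2-A16-CD81EGFP cells, 3 × 10^3 per well, 1536-well, plated on prespotted compound at 10 μM final, parasite-free screening media added to match infected plates; puromycin 10 μM positive, DMSO 0.5% negative; run in parallel with 48 h PbLuc assay at 37 °C, 5% CO2; viability by CellTiter-Glo luminescence, normalized to controls.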
As for `COC(=O)C1CCN(C(=O)CN2CCN(c3cccc(C)c3)CC2)CC1`, the cytotoxicity at 10 µM was -17.5%.

For the compound `O=C(NC[C@H]1C[C@@H]2CCN1C[C@@H]2CN1CCCCC1)Nc1ccsc1`, the cytotoxicity at 10 µM was -1.31%.

Regarding `Cc1nn(C)cc1CN1CCCCCC1c1ccccc1Cl` (stereo unspecified), the cytotoxicity at 10 µM was 7.49%.

Take `C=C(C)Cn1c(=O)nc(N)c2c(-c3ccc(OC)cc3)csc21`: the cytotoxicity at 10 µM was -26%.

With `Cc1cnc2n(c1=O)C(CC(=O)NCc1ccco1)CS2` (stereo unspecified), the cytotoxicity at 10 µM was -5.52%.

Turning to `O=S(=O)(c1cccnc1)N1CCN(Cc2nc(-c3ccco3)cs2)CC1`, the cytotoxicity at 10 µM came to 5.94%.

For `COc1ncccc1C(=O)N1CC(c2nc(-c3ccccn3)no2)C1`, the cytotoxicity at 10 µM worked out at 3.19%.

Turning to `CN(C)CC1CSCCCN1C(=O)c1ccc(-c2ccccc2)cc1` (stereo unspecified), the cytotoxicity at 10 µM came out at 4.54%.

Turning to `CN(C)CC(=O)N1CCC2(CC1)CN(Cc1ccccc1)C2`, the cytotoxicity at 10 µM was 5.03%.

With `O=C(c1ccco1)N1CCC2(CCC(=O)N2Cc2ccccc2)CC1`, the cytotoxicity at 10 µM came to 7.59%.

On to `CCN1C(=O)CC(c2ccccc2)C12CCN(c1ncc(C)cn1)CC2` (stereo unspecified), for which the cytotoxicity at 10 µM was -2.6%.

As for `CC(=O)NCC(=O)N1CCc2nc(C)nc(C)c2CC1`, the cytotoxicity at 10 µM is -12%.

With `Cc1nccc([C@H]2C[C@@H]3CCN(S(C)(=O)=O)C[C@H]3O2)n1`, the cytotoxicity at 10 µM is -0.522%.

For `CC(C)NC(=O)c1ccc2c(c1)nc1n2CCN(Cc2ccccc2)C1`, the cytotoxicity at 10 µM was 6.61%.

On to `CCn1c(O)c(C(C)=O)c2cc(C)ccc21`, for which the cytotoxicity at 10 µM is -8.24%.

For the compound `O=C(C1CC1)N1CC[C@H](O)[C@@H]1Cc1ccccc1`, the cytotoxicity at 10 µM is 1.93%.

In the case of `O=C(c1ccnn1COc1ccc(Cl)cc1)N1CCSCC1`, the cytotoxicity at 10 µM is -4.56%.

Take `Cc1cc(=O)n(CC(=O)NCC2CCCO2)c(-c2cccc(Cl)c2)n1` (stereo unspecified): the cytotoxicity at 10 µM was -11%.

Consider `CN1C[C@@H](C(=O)NC(C)(C)C)[C@@]2(COc3ccc(F)cc3C2=O)C1`, for which the cytotoxicity at 10 µM was determined as 1.5%.

For the compound `Cc1ccccc1C(=O)N1C[C@@H](O)[C@H](N2CCOCC2)C1`, the cytotoxicity at 10 µM stood at 9.3%.

Take `CC(=O)N1CCCC(c2ccc(Nc3nc(C)cc(C)n3)cn2)C1` (stereo unspecified): the cytotoxicity at 10 µM was -4.09%.

Consider `COc1ccccc1CC(C)CC(=O)NC(C)C` (stereo unspecified), for which the cytotoxicity at 10 µM is 6.16%.

Regarding `O=S(=O)(c1ccc(F)cc1F)N1CCCCC1c1nnc2n1CCCC2` (stereo unspecified), the cytotoxicity at 10 µM stood at 2.22%.

As for `CCNC(=O)CCC(=O)NC1(c2cccc(Br)c2)CC1`, the cytotoxicity at 10 µM was found to be 8.64%.

In the case of `COc1cccnc1NC(=O)COc1ccc(F)cc1F`, the cytotoxicity at 10 µM amounted to 8.68%.

As for `O=C(NC1CCC(C(=O)N2CCSCC2)CC1)N1CCC1` (stereo unspecified), the cytotoxicity at 10 µM was determined as 12.7%.

On to `Cc1cnn(CC2CCCCN2CC(=O)Nc2cccnc2)c1` (stereo unspecified), for which the cytotoxicity at 10 µM was 3.5%.

`CC(C)NC(=O)CN(C)C1CCN(c2cnc3ccccc3n2)CC1`: the cytotoxicity at 10 µM was -6.14%.

As to `COCC(C)(CCO)NC(=O)Nc1cccc(F)c1C` (stereo unspecified), the cytotoxicity at 10 µM worked out at 7.94%.

Turning to `COc1cccc(CC(=O)NC2CCCc3cn[nH]c32)c1` (stereo unspecified), the cytotoxicity at 10 µM amounted to 12.5%.

Turning to `Cn1nccc1NCc1cc2cc(F)ccc2o1`, the cytotoxicity at 10 µM came out at 8.57%.

On to `Cc1cnc2c(c1)N(C(=O)c1ccc(=O)n(C)c1)CCO2`, for which the cytotoxicity at 10 µM was 0.965%.

Take `COc1ccc(-n2cnnc2SCCC#N)cn1`: the cytotoxicity at 10 µM stood at 22.2%.

Regarding `CCC(CNC(=O)c1cc(OC)ccc1Br)N1CCc2ccccc2C1` (stereo unspecified), the cytotoxicity at 10 µM was -6.78%.

On to `CN(C(=O)c1cccc(C(=O)NCC(F)(F)F)c1)c1ccccc1`, for which the cytotoxicity at 10 µM was -14.8%.

For `Cc1cccc(N2CCOCC3(C2)CN(c2cncnc2)C(=O)CO3)n1` (stereo unspecified), the cytotoxicity at 10 µM amounted to 5.88%.

Take `Cn1ccc(C(=O)NC2CCC23CCN(C(=O)c2ccccn2)CC3)c1` (stereo unspecified): the cytotoxicity at 10 µM is -71.7%.

As for `COCCO[C@@H]1CCN(C(=O)c2ccc[nH]2)[C@H]1Cc1cnn(C)c1`, the cytotoxicity at 10 µM is -71.7%.

Turning to `O=C(c1cc(C2CC2)on1)N1CC[C@]2(C[C@H](Oc3cccnc3)CO2)C1`, the cytotoxicity at 10 µM was -9.63%.

As to `CNC(=O)c1cn2cc(-c3ccccc3Cl)n(CC3CC3)c(=O)c2n1`, the cytotoxicity at 10 µM came to 0.562%.

With `O=C(CN1C(=O)CCNC1=O)N1CCC(c2ccc(F)cc2)C1` (stereo unspecified), the cytotoxicity at 10 µM was 4.3%.

With `N#Cc1ccccc1CN1CCCC(c2nccn2CC2CC2)C1` (stereo unspecified), the cytotoxicity at 10 µM is 2.84%.

Take `Nc1ccncc1-n1cc(CCO)cn1`: the cytotoxicity at 10 µM amounted to 0.769%.

For the compound `CSCc1nc(CCNC(=O)c2cnn(C(C)C)c2)cs1`, the cytotoxicity at 10 µM is -7.91%.

For `COc1ccccc1N1CCN(CC[C@H](O)c2ccccc2)CC1=O`, the cytotoxicity at 10 µM is -0.081%.

Turning to `O=C(NC1CCCN(CCCc2ccccc2)C1)C1=CCCCC1` (stereo unspecified), the cytotoxicity at 10 µM is -0.739%.

Regarding `Fc1ccc(Cn2ncc3c2CN(c2noc(C4CC4)n2)C3)cc1`, the cytotoxicity at 10 µM is -2.76%.

On to `Cc1nc[nH]c1C(=O)N1CC[C@@H](NC(=O)c2ccccn2)[C@H](O)C1`, for which the cytotoxicity at 10 µM was determined as 4.61%.

With `O=C1N(Cc2ccc(F)cc2)CCCC12CCN(C1CCSCC1)C2` (stereo unspecified), the cytotoxicity at 10 µM came out at 1.77%.

In the case of `O=C(CCc1cc2n(n1)CCCN(C(=O)[C@H]1CCCO1)C2)NC1CC1`, the cytotoxicity at 10 µM was 4.78%.

For `CCc1ncc2c(n1)CN(C(=O)CCCc1ccc(OC)cc1)C2`, the cytotoxicity at 10 µM was -7.32%.

As to `Cc1c(C(=O)NCCC2CN(C)CCO2)n(C)c2c(C)cccc12` (stereo unspecified), the cytotoxicity at 10 µM was -3.83%.

With `CCOc1ccc(CN2CCNC(C(=O)NC3CC3)C2)cc1CO` (stereo unspecified), the cytotoxicity at 10 µM came to 2.95%.

With `CN1CCc2[nH]cnc2C12CCN(Cc1ccc3nsnc3c1)CC2`, the cytotoxicity at 10 µM came out at 5.05%.

As to `Cc1ccccc1-n1c(C)cc(=O)[nH]c1=O`, the cytotoxicity at 10 µM was -2.4%.

`CC(C)(C)c1cc2ncn(CCCN3CCCCC3CO)c(=O)c2s1` (stereo unspecified): the cytotoxicity at 10 µM was -5.39%.

Regarding `Cc1ccc(CN2CCC(c3nnc(CN4CCCCC4)n3C)CC2)o1`, the cytotoxicity at 10 µM was -5.1%.

With `COc1cccc2c1OCC(CNC(=O)CSc1nc(N)n[nH]1)C2` (stereo unspecified), the cytotoxicity at 10 µM is 0.712%.

`CCn1cc(CN2CCCn3nc(CCC(=O)NCCO)cc3C2)cn1`: the cytotoxicity at 10 µM was -18.2%.

As to `COc1ccc(OCc2nc(C(=O)N3CC(O)C3)co2)cc1`, the cytotoxicity at 10 µM is -9.29%.

In the case of `CNC(=O)C1(c2cnccn2)CCCN1C(=O)c1ccn(C)n1` (stereo unspecified), the cytotoxicity at 10 µM is -5.15%.

With `Cc1nc(C)n(C2CCCN(C(=O)CCOc3cccc(F)c3)C2)n1` (stereo unspecified), the cytotoxicity at 10 µM was -1.79%.

For `CCN1N=C(C(=O)N2CCCC(c3nc(C)cs3)C2)CCC1=O` (stereo unspecified), the cytotoxicity at 10 µM was -3.12%.

`CCn1cnnc1C1CCN(C(=O)c2cc(F)ccc2OC)CC1`: the cytotoxicity at 10 µM was -3.35%.

On to `CC(C)Oc1ccc(Cl)c(C(=O)N2CCN(CCO)CC2)n1`, for which the cytotoxicity at 10 µM is -3.82%.

`CCn1cc(CN2CCCN(C(=O)CCc3ccccc3)CC2)cn1`: the cytotoxicity at 10 µM was -7.9%.

In the case of `O=C(c1ccc2[nH]nnc2c1)N1CCC(Nc2cccnn2)CC1`, the cytotoxicity at 10 µM is -1.49%.

As for `O=C1COc2ccc(C(=O)NS(=O)(=O)c3cc(F)ccc3F)cc2N1`, the cytotoxicity at 10 µM was -4.92%.

In the case of `COc1ccccc1OCCC(=O)N1CCCC1Cn1cccn1` (stereo unspecified), the cytotoxicity at 10 µM is -5.19%.

As to `COc1ccc(C(=O)N(Cc2cnn(C)c2)C(C)C)cc1OC(F)F`, the cytotoxicity at 10 µM was -5.17%.

In the case of `CCOc1cc(C(=O)N2CCCC(c3noc(C)n3)C2)ccc1OC` (stereo unspecified), the cytotoxicity at 10 µM was -3.33%.

As for `O=C1NCCN1C1CCCN(Cc2coc(-c3cccs3)n2)C1` (stereo unspecified), the cytotoxicity at 10 µM was -4.39%.

For the compound `Cc1ccc(-n2nnc(C(=O)NCC3(CO)CC3)c2C2CC2)cc1`, the cytotoxicity at 10 µM is -4.43%.

Turning to `Cc1ncsc1C(=O)N(Cc1ccccc1)C1CC1`, the cytotoxicity at 10 µM is -6.48%.

With `Cc1cccc(NC(=O)C2CSCN2C(=O)c2cnccn2)c1C` (stereo unspecified), the cytotoxicity at 10 µM is -0.691%.

On to `Cn1cnc2c1CCN(Cc1csc(C3CCCCC3)n1)C2`, for which the cytotoxicity at 10 µM is -3.36%.

Regarding `Cc1ccc(OCC(O)CN2CCC(Cn3cc(C)cn3)CC2)cc1` (stereo unspecified), the cytotoxicity at 10 µM was -3.17%.

On to `CC(OCc1ccccc1)C(=O)NCc1ccc(N(C)C)cc1` (stereo unspecified), for which the cytotoxicity at 10 µM is -12%.

On to `CCc1nnc2n1CCN(C(=O)c1cc3cc(F)ccc3[nH]1)C2`, for which the cytotoxicity at 10 µM is -9.52%.

In the case of `Cc1cnn(CC2CN(Cc3nnc(C4CC4)o3)CCO2)c1` (stereo unspecified), the cytotoxicity at 10 µM was -11.8%.

Consider `Cc1ccc(NC(=O)C2CSCN2C(=O)c2cnccn2)c(C)c1` (stereo unspecified), for which the cytotoxicity at 10 µM was -8.6%.

As for `CN1CCCC1CNC(=O)CCCOCc1ccccc1` (stereo unspecified), the cytotoxicity at 10 µM was -5.59%.

For the compound `COc1c(CNC(c2ccc(F)cc2)C(C)(C)C)c(C)nn1C` (stereo unspecified), the cytotoxicity at 10 µM is 0.0161%.

Consider `CCN(Cc1ccc2c(c1)OCO2)C(=O)CCc1c(C)nc(C)[nH]c1=O`, for which the cytotoxicity at 10 µM was -4.61%.

Consider `Cc1cc2n(n1)CC(CNCc1ccc(-n3cccn3)nc1)CN2` (stereo unspecified), for which the cytotoxicity at 10 µM is -10.5%.

With `CCc1nc(CN2CCCN(C(=O)c3cn[nH]c3CC)CC2)cs1`, the cytotoxicity at 10 µM was -7.21%.

For the compound `O=C(CN(C1=NCCCC1)c1ccccc1)c1ccc2c(c1)OCCO2`, the cytotoxicity at 10 µM came to 8.9%.

Consider `NCC1[C@H]2CN(CCc3ccccc3)C[C@@H]12` (stereo partly specified), for which the cytotoxicity at 10 µM was determined as 5.22%.

As for `COc1ccc(CN2CC[C@@H](O)[C@@H]2Cc2cnn(C)c2)cc1`, the cytotoxicity at 10 µM was -68.3%.

Take `c1cnc(N2CC3(CCN(C4CCOCC4)CC3)c3ccccc32)nc1`: the cytotoxicity at 10 µM was -6.32%.

`O=C([C@@H]1C[C@@H]2CCN(Cc3ccc4c(c3)OCO4)C[C@@H]2O1)N1CCCC1`: the cytotoxicity at 10 µM was -2.46%.

In the case of `CC[C@H](N)Cn1nc(-c2cccs2)oc1=O`, the cytotoxicity at 10 µM turned out to be 1.75%.

Take `CN(C)CCOCC1CN(Cc2ccc(F)cc2)Cc2nnn(C)c21` (stereo unspecified): the cytotoxicity at 10 µM is 4.59%.

For the compound `Cn1cnc2c1C(COCC1CCOCC1)CN(c1ncccn1)C2` (stereo unspecified), the cytotoxicity at 10 µM is -74.1%.

With `Cc1cc(C(=O)N2CCCC3(COCCN(c4ncccn4)C3)C2)[nH]n1` (stereo unspecified), the cytotoxicity at 10 µM was -3.58%.

`CC(C)(C)c1cc(CN2C[C@H]3CC[C@@H](C2)N(Cc2ccccn2)C3)n[nH]1`: the cytotoxicity at 10 µM came to 0.541%.
